Experimental data as given in ChEMBL document CHEMBL4808227, “Induction of apoptosis, cytotoxicity and radiosensitization by novel 3,4-dihydroquinazolinone derivatives” (Bioorg Med Chem Lett, 2021).
Activity calls are given as the source filed them. The rule behind the calls is not given here.

Tests used:
HepG2 [1] = experiment: Cytotoxicity against human HepG2 cells measured after 24 hrs by MTT assay; format: functional, cell-based; conditions: HepG2, 24 h
How it was run: (§1)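 MTT viability assay on HepG-2 and MCF-7 cells with serial dilutions of compound for 24 hr. Viability is expressed as percent of untreated cells (taken as 100%). IC50 is the concentration inhibiting growth by 50%, mean ± SD of three independent experiments.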

MCF7 [2] = experiment: Cytotoxicity against human MCF7 cells measured after 24 hrs by MTT assay; format: functional, cell-based; conditions: MCF7, 24 h; how it was run: as §1
HepG2 [3] = experiment: Radiosensitizing activity against human HepG2 cells assessed as downregulation of XIAP mRNA expression pretreated with compound followed by exposure to 8 Gy gamma irradiation by real time RT-PCR analysis; format: functional, cell-based
[4] = Downregulation of Survivin mRNA expression in human HepG2 cells by real time RT-PCR analysis relative to control; format: functional
How it was run: (§2)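 HepG-2 cells were treated with compound. Survivin, XIAP and p21 mRNA were quantified by real-time RT-PCR, with each triplicate's Ct normalized to GAPDH. Expression is relative to control.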

HepG2 [5] = experiment: Radiosensitizing activity against human HepG2 cells assessed as reduction in cell viability pretreated with compound followed by exposure to 8 Gy gamma irradiation and measured by MTT assay; format: functional, cell-based; conditions: HepG2, light or radiation study
How it was run: (§3)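 HepG-2 and MCF-7 cells containing compound received a single dose of 8 Gy gamma radiation. Cytotoxicity was then measured, with IC50 as the mean ± SD of three independent experiments.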

HepG2 [6] = experiment: Induction of apoptosis in human HepG2 cells assessed as viable cells by Annexin V-FITC/propidium iodide staining based flow cytometric analysis (reference value: 94.4 %); format: functional
[7] = Upregulation of p21 mRNA expression in human HepG2 cells by real time RT-PCR analysis relative to control; format: functional; how it was run: as §2
HepG2 [8] = experiment: Cell cycle arrest in human HepG2 cells assessed as accumulation of cells at G0/G1 phase measured by flow cytometry (reference value: 71.6%); format: functional
HepG2 [9] = experiment: Induction of apoptosis in human HepG2 cells assessed as increase in caspase-3 level by ELISA relative to control; format: functional
How it was run: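 HepG-2 cells were treated with compound, with DMSO-treated cells as control. Caspase-3 secreted into the culture medium was measured by ELISA, given as mean ± SD, n = 3.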

HepG2 [10] = experiment: Cell cycle arrest in human HepG2 cells assessed as accumulation of cells at S phase measured by flow cytometry (reference value: 6.08%); format: functional
HepG2 [11] = experiment: Induction of apoptosis in human HepG2 cells assessed as necrotic cells by Annexin V-FITC/propidium iodide staining based flow cytometric analysis (reference value: 0.007 %); format: functional
HepG2 [12] = experiment: Radiosensitizing activity against human HepG2 cells assessed as downregulation of Survivin mRNA expression pretreated with compound followed by exposure to 8 Gy gamma irradiation by real time RT-PCR analysis; format: functional, cell-based
[13] = biological target: Epidermal growth factor receptor (Homo sapiens, UniProt P00533); experiment: Inhibition of EGFR (unknown origin)
Sequence of Epidermal growth factor receptor (P00533 whole entry): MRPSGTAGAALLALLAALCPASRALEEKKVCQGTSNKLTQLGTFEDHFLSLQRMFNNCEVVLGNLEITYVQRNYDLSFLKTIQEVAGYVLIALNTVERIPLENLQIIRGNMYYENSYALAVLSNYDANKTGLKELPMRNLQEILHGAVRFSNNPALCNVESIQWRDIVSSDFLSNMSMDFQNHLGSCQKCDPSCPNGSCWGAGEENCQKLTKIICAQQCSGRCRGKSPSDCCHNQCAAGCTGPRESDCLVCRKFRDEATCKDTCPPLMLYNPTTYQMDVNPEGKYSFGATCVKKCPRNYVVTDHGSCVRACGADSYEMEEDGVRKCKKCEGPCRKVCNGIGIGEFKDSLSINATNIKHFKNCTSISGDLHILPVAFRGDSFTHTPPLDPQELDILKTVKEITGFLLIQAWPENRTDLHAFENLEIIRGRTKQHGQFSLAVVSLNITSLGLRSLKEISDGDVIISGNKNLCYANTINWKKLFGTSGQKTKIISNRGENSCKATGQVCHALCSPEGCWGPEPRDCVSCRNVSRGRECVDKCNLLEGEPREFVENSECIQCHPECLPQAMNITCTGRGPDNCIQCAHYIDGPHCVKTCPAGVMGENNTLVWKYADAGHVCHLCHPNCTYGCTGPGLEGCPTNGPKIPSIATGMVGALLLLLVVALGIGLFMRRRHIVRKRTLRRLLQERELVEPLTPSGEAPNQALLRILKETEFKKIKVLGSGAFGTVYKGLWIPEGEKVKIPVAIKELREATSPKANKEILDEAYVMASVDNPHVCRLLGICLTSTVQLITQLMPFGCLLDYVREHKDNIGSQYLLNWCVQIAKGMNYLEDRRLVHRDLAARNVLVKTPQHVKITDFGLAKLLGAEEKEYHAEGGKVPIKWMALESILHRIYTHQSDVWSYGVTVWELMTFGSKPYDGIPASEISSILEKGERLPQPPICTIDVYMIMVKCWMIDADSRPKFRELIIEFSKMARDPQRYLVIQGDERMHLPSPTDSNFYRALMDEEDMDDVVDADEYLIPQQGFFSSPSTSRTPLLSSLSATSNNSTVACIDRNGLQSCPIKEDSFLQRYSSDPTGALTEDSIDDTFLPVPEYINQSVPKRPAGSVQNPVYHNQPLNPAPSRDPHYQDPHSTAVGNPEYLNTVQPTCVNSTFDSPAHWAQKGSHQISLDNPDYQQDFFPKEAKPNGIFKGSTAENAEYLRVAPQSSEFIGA

[14] = Downregulation of XIAP mRNA expression in human HepG2 cells by real time RT-PCR analysis relative to control; format: functional; how it was run: as §2
HepG2 [15] = experiment: Induction of apoptosis in human HepG2 cells assessed as early apoptotic cells by Annexin V-FITC/propidium iodide staining based flow cytometric analysis (reference value: 5.06 %); format: functional
MCF7 [16] = experiment: Radiosensitizing activity against human MCF7 cells assessed as reduction in cell viability pretreated with compound followed by exposure to 8 Gy gamma irradiation and measured by MTT assay; format: functional, cell-based; conditions: MCF7, light or radiation study; how it was run: as §3
HepG2 [17] = experiment: Induction of apoptosis in human HepG2 cells assessed as late apoptotic cells by Annexin V-FITC/propidium iodide staining based flow cytometric analysis (reference value: 0.507 %); format: functional
HepG2 [18] = experiment: Cell cycle arrest in human HepG2 cells assessed as accumulation of cells at G2/M phase measured by flow cytometry ( Rvb = 21.7%); format: functional

O=C(CSc1nc2ccccc2c(=O)n1Cc1ccc2c(c1)OCO2)Nc1cc(Cl)c(Cl)cc1Cl
IC50 (HepG2 [1]): 12.1 µM
IC50 (MCF7 [2]): 26.1 µM

O=c1c2ccccc2[nH]c(=S)n1Cc1ccc2c(c1)OCO2
IC50 (HepG2 [1]): 27.3 µM
IC50 (MCF7 [2]): 26.6 µM

O=C(CSc1nc2ccccc2c(=O)n1Cc1ccc2c(c1)OCO2)Nc1ccc(F)cc1
IC50 (HepG2 [1]): 7.18 µM
IC50 (MCF7 [2]): 14.5 µM

O=C(CSc1nc2ccccc2c(=O)n1Cc1ccc2c(c1)OCO2)Nc1cccc(F)c1
IC50 (HepG2 [1]): 8.51 µM
IC50 (MCF7 [2]): 7.6 µM

O=C(CSc1nc2ccccc2c(=O)n1Cc1ccc2c(c1)OCO2)Nc1ccccc1F
Activity (HepG2 [3]): Active
inhibition (INH) [4]: 50%
IC50 (HepG2 [1]): 2.46 µM
IC50 (HepG2 [5]): 1.56 µM
Activity (HepG2 [6]): 84.5%
Activity [7]: 400%
Activity (HepG2 [8]): 0%
Activity (HepG2 [9]): 100%
Activity (HepG2 [10]): 0.071%
Activity (HepG2 [11]): 0.02%
Activity (HepG2 [12]): Active
IC50 [13]: 0.207 µM
inhibition (INH) [14]: 50%
Activity (HepG2 [15]): 12.6%
IC50 (MCF7 [16]): 3.06 µM
IC50 (MCF7 [2]): 5.86 µM
Activity (HepG2 [17]): 0.762%
Activity (HepG2 [18]): 92.9%

O=C(CSc1nc2ccccc2c(=O)n1Cc1ccc2c(c1)OCO2)Nc1ccc(Br)cc1
IC50 (HepG2 [1]): 11.1 µM
IC50 (MCF7 [2]): 20.4 µM

O=C(CSc1nc2ccccc2c(=O)n1Cc1ccc2c(c1)OCO2)NNC(=S)Nc1ccc(S(=O)(=O)Nc2ccccn2)cc1
IC50 (HepG2 [1]): 36.9 µM
IC50 (MCF7 [2]): 3.87 µM

NNC(=O)CSc1nc2ccccc2c(=O)n1Cc1ccc2c(c1)OCO2
IC50 (HepG2 [1]): 8.15 µM
IC50 (MCF7 [2]): 20.7 µM

CCS(=O)(=O)NNC(=O)CSc1nc2ccccc2c(=O)n1Cc1ccc2c(c1)OCO2
Activity (HepG2 [3]): Active
inhibition (INH) [4]: 50%
IC50 (HepG2 [1]): 8.76 µM
IC50 (HepG2 [5]): 2.25 µM
Activity (HepG2 [6]): 86.1%
Activity [7]: 500%
Activity (HepG2 [8]): 0.039%
Activity (HepG2 [9]): 50%
Activity (HepG2 [10]): 2.45%
Activity (HepG2 [11]): 0.012%
Activity (HepG2 [12]): Active
IC50 [13]: 0.147 µM
inhibition (INH) [14]: 50%
Activity (HepG2 [15]): 13.5%
IC50 (MCF7 [16]): 5.93 µM
IC50 (MCF7 [2]): 15.3 µM
Activity (HepG2 [17]): 0.4%
Activity (HepG2 [18]): 94.2%

CCC(=O)Nc1ccc(S(=O)(=O)Nc2ccc(/C(C)=N/NC(=O)CSc3nc4ccccc4c(=O)n3Cc3ccc4c(c3)OCO4)cc2)cc1
IC50 (HepG2 [1]): 4.21 µM
IC50 (MCF7 [2]): 15.1 µM

COc1cccc2c1C(=O)c1c(O)c3c(c(O)c1C2=O)C[C@@](O)(C(=O)CO)C[C@@H]3O[C@H]1C[C@H](N)[C@H](O)[C@H](C)O1 [DOXORUBICIN]
IC50 (HepG2 [1]): 8.9 µM

CCS(=O)(=O)Nc1ccc(/C(C)=N/NC(=O)CSc2nc3ccccc3c(=O)n2Cc2ccc3c(c2)OCO3)cc1
IC50 (HepG2 [1]): 9.08 µM
IC50 (MCF7 [2]): 13.9 µM

Cc1ccc(S(=O)(=O)NNC(=O)CSc2nc3ccccc3c(=O)n2Cc2ccc3c(c2)OCO3)cc1
IC50 (HepG2 [1]): 28.2 µM
IC50 (MCF7 [2]): 49.8 µM

O=C(CSc1nc2ccccc2c(=O)n1Cc1ccc2c(c1)OCO2)Nc1ccc(Br)cc1Br
Activity (HepG2 [3]): Active
inhibition (INH) [4]: 50%
IC50 (HepG2 [1]): 4.01 µM
IC50 (HepG2 [5]): 1.76 µM
Activity (HepG2 [6]): 86.6%
Activity [7]: 400%
Activity (HepG2 [8]): 0.06%
Activity (HepG2 [9]): 50%
Activity (HepG2 [10]): 2.32%
Activity (HepG2 [11]): 0.02%
Activity (HepG2 [12]): Active
IC50 [13]: 1.03 µM
inhibition (INH) [14]: 50%
Activity (HepG2 [15]): 15.4%
IC50 (MCF7 [16]): 4.91 µM
IC50 (MCF7 [2]): 14.9 µM
Activity (HepG2 [17]): 0.16%
Activity (HepG2 [18]): 85.8%

O=C(CSc1nc2ccccc2c(=O)n1Cc1ccc2c(c1)OCO2)NNS(=O)(=O)c1ccccc1
IC50 (HepG2 [1]): 22.2 µM
IC50 (MCF7 [2]): 88.9 µM

O=C(CSc1nc2ccccc2c(=O)n1Cc1ccc2c(c1)OCO2)Nc1ccccc1Cl
IC50 (HepG2 [1]): 17.9 µM
IC50 (MCF7 [2]): 10.3 µM

O=C(CSc1nc2ccccc2c(=O)n1Cc1ccc2c(c1)OCO2)Nc1ccc(I)cc1
Activity (HepG2 [3]): Active
inhibition (INH) [4]: 50%
IC50 (HepG2 [1]): 13.2 µM
IC50 (HepG2 [5]): 4.32 µM
Activity (HepG2 [6]): 92.5%
Activity [7]: 200%
Activity (HepG2 [8]): 0.042%
Activity (HepG2 [9]): 50%
Activity (HepG2 [10]): 2.73%
Activity (HepG2 [11]): 0.024%
Activity (HepG2 [12]): Active
IC50 [13]: 0.754 µM
inhibition (INH) [14]: 50%
Activity (HepG2 [15]): 7.12%
IC50 (MCF7 [16]): 4.69 µM
IC50 (MCF7 [2]): 6.84 µM
Activity (HepG2 [17]): 0.308%
Activity (HepG2 [18]): 87.8%

CC(=O)Nc1ccc(S(=O)(=O)NNC(=O)CSc2nc3ccccc3c(=O)n2Cc2ccc3c(c2)OCO3)cc1
IC50 (HepG2 [1]): 33.9 µM
IC50 (MCF7 [2]): 11.4 µM

O=C(CSc1nc2ccccc2c(=O)n1Cc1ccc2c(c1)OCO2)NNC(=S)Nc1ccc(S(=O)(=O)Nc2ccc(Cl)nn2)cc1
IC50 (HepG2 [1]): 9.34 µM
IC50 (MCF7 [2]): 46 µM

C#Cc1cccc(Nc2ncnc3cc(OCCOC)c(OCCOC)cc23)c1 [ERLOTINIB]
IC50 (MCF7 [2]): 12.4 µM
